Source: ChEMBL document CHEMBL4033777, “Next-Generation Hypoxic Cell Radiosensitizers: Nitroimidazole Alkylsulfonamides” (J Med Chem, 2018)
pIC50: −log10 of the molar value. Converted amounts (≈) assume the structure as drawn.

What was measured:
[1] = test system: HCT-116; experiment: Cytotoxicity against human HCT116 cells incubated for 4 hrs under anaerobic condition measured after 5 days by sulforhodamine B assay; type: functional, cell-based
In short: (§1)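 STR-authenticated, mycoplasma-free HCT116 cells in αMEM + 5% FCS were seeded at 700 cells/well and allowed 2 h to attach. Drug was added from DMSO stocks (<1% DMSO) in serial 3-fold dilutions for 4 h, oxic or anoxic (Pd-catalyst anaerobic chamber, medium pre-equilibrated ≥3 days). After washing, cells regrew for 5 days before SRB staining and IC50 determination.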

[2] = test system: HCT-116; experiment: Hypoxic cytotoxicity ratio of IC50 for human HCT116 cells under oxic condition to IC50 for human HCT116 cells under anoxic condition
In short: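 HCT116 cells, 700 per well and attached 2 h, got a 4 h exposure to 3-fold serial dilutions (<1% DMSO) under air or in a Pd-catalyst anaerobic chamber with pre-equilibrated medium. Cells were washed, regrown 5 days, and stained with sulforhodamine B to give IC50. HCR = oxic IC50 / anoxic IC50.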

[3] = test system: HCT-116; experiment: Hypoxia radiosensitization activity in human HCT116 cells assessed as survival ratio by measuring ratio of cell survival with 15 Gy radiation in absence to presence of compound at anoxic IC50 preincubated for 1 hr followed by 15 Gy irradiation measured after 10 days by methylene blue staining-based cell counting method; type: functional
In short: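 Anoxic HCT116 cells were seeded at 10^5/well and treated at the anoxic IC50 concentration for 1 h at room temperature. They were irradiated with 15 Gy (60Co, ~2 Gy/min) in a sealed steel box, then plated clonogenically. Colonies of >50 cells were counted […]. SR15 = survival with radiation / survival with drug + radiation.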

[4] = Electrophilicity of the compound in pH 7 phosphate buffer assessed as one-electron reduction potential
In short: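 The one-electron reduction potential was set by pulse radiolysis equilibria at pH 7.0 (2.5 mM phosphate), established within 20 µs against benzylviologen, methylviologen or triquat. ΔE came from equilibrium constants via the Nernst equation, at three concentration ratios and 22 ± 2 °C.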

[5] = test system: HCT-116; experiment: Cytotoxicity against human HCT116 cells at anoxic IC50 incubated for 1 hr at 21 degC by clonogenic survival assay; conditions: hct-116, 1 h
[6] = Solubility of the compound in alphaMEM containing 5% FCS and 1% DMSO by HPLC analysis; type: physicochemical
In short: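 Saturated drug solutions were incubated at 37 °C in αMEM with 5% FCS and 1% DMSO. Dissolved drug was quantified by HPLC.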

[7] = test system: HCT-116; experiment: Cytotoxicity against human HCT116 cells incubated for 4 hrs under aerobic condition measured after 5 days by sulforhodamine B assay; type: cell-based; in short: as §1
[8] = test system: HCT-116; experiment: In vivo hypoxia radiosensitization activity in human HCT116 cells xenografted in NIH-III mouse assessed as survival ratio by measuring ratio of cell survival with 12.5 Gy radiation in absence to presence of compound at 2.20 mmol/kg, iv pretreated as single dose for 10 mins followed by irradiation measured after 18 hrs by excision assay; type: functional
[9] = test system: Mus musculus; experiment: Drug level in NIH-III mouse assessed as maximum achievable dose at 10 ml/kg, iv; type: ADME; conditions: in vivo
In short: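 Non-tumor-bearing female NIH-III mice (~20 g) received freshly prepared solutions i.v. at 10 mL/kg in 0.9% saline with 1% DMSO, or saline with 2 molar equivalents NaHCO3 for phosphate prodrugs. MAD was the maximum dose that dissolved in the injection volume.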

| Structure (SMILES) | pIC50 [1] | Ratio IC50 [2] | Ratio [3] | Activity [4] [mV] | Activity [5] | solubility [6] [mM] | pIC50 [7] | Ratio [8] | Drug uptake [9] [mmol/kg] |
| --- | --- | --- | --- | --- | --- | --- | --- | --- | --- |
| O=[N+]([O-])c1cn(CS(=O)(=O)NCCO)cn1 | < 2.22 | <0.5 |  |  |  |  |  |  |  |
| COCC(O)Cn1ccnc1[N+](=O)[O-] (centres undefined) [MISONIDAZOLE] | 3.28 | >62.44 | 7.1 | -389 | Non-Toxic | > 100 |  |  |  |
| Cc1ncc([N+](=O)[O-])n1CCS(=O)(=O)NCCCN(C)C | 2.92 | 3 | 8 |  | Non-Toxic | > 53.8 |  |  |  |
| COCCNS(=O)(=O)CCn1cnc([N+](=O)[O-])c1 | < 2.28 |  | 9 | -538 | Non-Toxic | 16 (≈ 4.45 mg/mL) |  |  |  |
| Cc1ncc([N+](=O)[O-])n1CCS(=O)(=O)N1CCOCC1 | 4.42 | 1.5 | 1.33 |  | Non-Toxic | 2.77 (≈ 0.843 mg/mL) |  |  |  |
| CCN(CC)CCNS(=O)(=O)CCn1c([N+](=O)[O-])cnc1C | 2.89 | 2 | 9 |  | Non-Toxic | 45.7 (≈ 15.2 mg/mL) |  |  |  |
| O=[N+]([O-])c1nccn1CS(=O)(=O)NCCN1CCCC1 | 4.96 | 96 | 1.7 |  | Non-Toxic | 16.1 (≈ 4.88 mg/mL) | 2.32 to 3.42 |  |  |
| COCCNS(=O)(=O)CCn1ccnc1[N+](=O)[O-] | 3.40 | 5 | 6.4 | -391 | Non-Toxic | 59.4 (≈ 16.5 mg/mL) | 2.32 to 3.42 |  |  |
| O=[N+]([O-])c1cncn1CCS(=O)(=O)NCCOP(=O)(O)O |  |  |  |  |  |  |  | 2.6 | 2.2 |
| O=C(O)CNS(=O)(=O)Cn1ccnc1[N+](=O)[O-] | 3.05 | 10 | 4 |  | Non-Toxic | 59.3 (≈ 15.7 mg/mL) | 2.32 to 3.42 |  |  |
| COCCCNS(=O)(=O)CCn1c([N+](=O)[O-])cnc1C | 2.43 | 1.2 | 5 |  | Non-Toxic | 17 (≈ 5.21 mg/mL) |  |  |  |
| O=[N+]([O-])c1cn(CS(=O)(=O)NCCN2CCOCC2)cn1 | 2.48 | 1.3 | 7 |  | Non-Toxic |  |  |  |  |
| O=C(O)CCNS(=O)(=O)Cn1ccnc1[N+](=O)[O-] | 2.36 | 1 | 2 |  | Non-Toxic | 72.1 (≈ 20.1 mg/mL) | 2.32 to 3.42 |  |  |
| Cc1ncc([N+](=O)[O-])n1CCS(=O)(=O)NCCN1CCOCC1 | 3.10 | 1.4 | 2.71 |  | Non-Toxic | 44.1 (≈ 15.3 mg/mL) |  |  |  |
| Cc1ncc([N+](=O)[O-])n1CCS(=O)(=O)N1CCN(C)CC1 | 2.80 | 0.6 | 1.8 |  | Non-Toxic | 14.5 (≈ 4.6 mg/mL) |  |  |  |
| O=[N+]([O-])c1cn(CCS(=O)(=O)NCCO)cn1 | 1.96 | 1 | 6.3 |  | Non-Toxic | > 100 |  |  |  |
